Assay [1] deals with Cannabinoid receptor 1 (Rattus norvegicus, UniProt P20272). As to the kind of experiment: Displacement of [3H]CP-55940 from CB1 receptor in Sprague-Dawley rat brain membranes after 1 hr by liquid scintillation spectrophotometry. Format: cell membranes, Membrane. In short, it runs like this:
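Membranes from whole rat brain (CB1) or human CB2-expressing CHO cells (CB2) were incubated 1 hr at 30°C with 1 nM [3H]CP-55,940 and six competitor concentrations (0.1 nM–10 μM). Buffer contained 5 mg/ml BSA, ethanol ≤0.4%. Nonspecific binding was defined with 1 μM CP-55,940. Separation on polyethyleneimine-treated GF/B filters, then scintillation counting. IC50 from log-linear regression, Ki via Cheng-Prusoff; triplicate, 3–6 repeats.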
On the technique in general: In a radioligand displacement assay an active substance lowers the binding of a labelled ligand.

The target in assay [2] is T1, Cannabinoid receptor 2 (Homo sapiens, UniProt P34972). Briefly: Displacement of [3H]CP-55940 from human CB2 receptor expressed in CHO cells after 1 hr by liquid scintillation spectrophotometry. The class given is cell-based.
Assay [3] is described as follows: Selectivity ratio of IC50 for CB1 receptor in Sprague-Dawley rat brain membranes to IC50 for human CB2 receptor. The class given is cell membranes. The following applies: Membrane.
Assay [4] has as its target Cannabinoid receptor 1 (Homo sapiens, UniProt P21554). Briefly: Binding affinity to CB1 receptor.
Assay [5] concerns the target T1, Cannabinoid receptor 2. As to the kind of experiment: Binding affinity to CB2 receptor.
The target in assay [6] is T1, Cannabinoid receptor 2. Briefly: Agonist activity at human CB2 receptor expressed in CHO cells assessed as stimulation of [35S]GTPgammaS binding after 1.5 hrs by liquid scintillation spectrophotometry. Format: functional, cell-based. In short, it runs like this:
(§1)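 Membranes from CB2-CHO cells grown in DMEM/Ham F-12 with G418 and 5% fetal calf serum. Reactions used 10 μg membrane protein with 10 μM GDP, 0.1 nM radiolabelled GTPγS, 1 mg/mL BSA and varied drug concentrations in NaCl/EGTA Tris buffer pH 7.4, for 1.5 hr at 30°C. Nonspecific binding (unlabeled GTPγS) subtracted; filtration, scintillation counting. Nonlinear regression; Emax relative to 3 μM CP-55,940; mean ± SEM, ≥3 experiments in triplicate.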
A general note: Binding of GTPγS marks nucleotide exchange on a G protein.

Assay [7] deals with T1, Cannabinoid receptor 2. Briefly: Agonist activity at human CB2 receptor expressed in CHO cells assessed as stimulation of [35S]GTPgammaS binding after 1.5 hrs by liquid scintillation spectrophotometry relative to CP-55940. The class given is functional, cell-based. The gist of the method:
as §1

Cannabinoid receptor 1 (Rattus norvegicus, UniProt P20272), sequence (P20272 whole entry): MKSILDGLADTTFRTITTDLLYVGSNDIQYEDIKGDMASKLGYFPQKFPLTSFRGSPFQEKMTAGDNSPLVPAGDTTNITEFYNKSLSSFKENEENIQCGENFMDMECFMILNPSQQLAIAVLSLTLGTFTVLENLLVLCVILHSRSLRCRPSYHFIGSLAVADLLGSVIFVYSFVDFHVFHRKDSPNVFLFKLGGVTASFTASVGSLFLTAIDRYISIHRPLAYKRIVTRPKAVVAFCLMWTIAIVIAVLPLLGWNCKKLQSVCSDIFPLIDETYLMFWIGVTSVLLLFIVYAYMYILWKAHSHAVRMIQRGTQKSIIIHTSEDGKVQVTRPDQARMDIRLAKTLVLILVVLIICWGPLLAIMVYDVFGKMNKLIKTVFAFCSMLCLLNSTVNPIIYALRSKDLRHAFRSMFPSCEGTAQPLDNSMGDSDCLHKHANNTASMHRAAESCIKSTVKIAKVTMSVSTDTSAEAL
T1 sequence (P34972 whole entry): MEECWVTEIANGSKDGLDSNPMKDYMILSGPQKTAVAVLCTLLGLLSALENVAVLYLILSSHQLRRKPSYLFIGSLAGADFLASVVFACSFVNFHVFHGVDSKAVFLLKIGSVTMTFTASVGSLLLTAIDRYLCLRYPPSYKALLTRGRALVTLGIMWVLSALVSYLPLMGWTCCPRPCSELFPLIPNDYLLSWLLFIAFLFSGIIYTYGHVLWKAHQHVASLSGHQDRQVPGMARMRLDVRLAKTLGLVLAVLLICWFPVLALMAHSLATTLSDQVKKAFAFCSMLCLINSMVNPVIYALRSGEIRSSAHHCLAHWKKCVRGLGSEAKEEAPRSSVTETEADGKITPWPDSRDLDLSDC
Cannabinoid receptor 1 (Homo sapiens, UniProt P21554), sequence (P21554 whole entry): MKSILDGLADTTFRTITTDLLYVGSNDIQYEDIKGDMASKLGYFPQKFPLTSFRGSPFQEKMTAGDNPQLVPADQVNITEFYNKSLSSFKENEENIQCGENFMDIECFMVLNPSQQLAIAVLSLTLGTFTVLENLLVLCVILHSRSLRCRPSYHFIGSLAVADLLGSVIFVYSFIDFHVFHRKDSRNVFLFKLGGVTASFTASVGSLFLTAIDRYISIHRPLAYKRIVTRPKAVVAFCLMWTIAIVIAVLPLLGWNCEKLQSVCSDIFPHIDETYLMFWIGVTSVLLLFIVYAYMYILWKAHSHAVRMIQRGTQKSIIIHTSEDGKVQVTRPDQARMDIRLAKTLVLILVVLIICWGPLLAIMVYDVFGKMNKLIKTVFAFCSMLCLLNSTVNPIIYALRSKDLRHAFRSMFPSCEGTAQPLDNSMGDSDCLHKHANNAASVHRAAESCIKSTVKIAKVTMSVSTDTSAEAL

With `CCCC(C)(C)c1cc(Br)c2c(c1)OC(C)(C)[C@@H]1CC=C(C)C[C@@H]21`, the Ki (usually a measure of affinity in units of concentration, obtained from inhibition or displacement) at Cannabinoid receptor 1 [1] is above 10000 nM; on Cannabinoid receptor 2 [2], 265 nM. Moreover, in assay [3], the Ratio Ki amounted to 38.
As to `CCCCCCC(C)(C)c1ccc2c(c1)OC(C)(C)[C@@H]1CC=C(C)C[C@@H]21`, the figures for the Ki at Cannabinoid receptor 1 [4] and at Cannabinoid receptor 2 [5] were 23 nM and 2.9 nM, respectively.
For the compound `CCCCCC(C)(C)c1cc(Br)c2c(c1)OC(C)(C)[C@@H]1CC=C(C)C[C@@H]21`, the Ki at Cannabinoid receptor 1 [1] came to 1440 nM; on Cannabinoid receptor 2 [2] it was 28 nM. Also, the Ratio Ki in assay [3] is 52. Moreover, on Cannabinoid receptor 2 [6], the EC50 (in general, the concentration needed to bring the measured effect to its halfway point) came out at 28.6 nM. Also, the maximal effect (Emax) (in general, the size of the effect at its maximum, as opposed to the concentration needed) on Cannabinoid receptor 2 [7] amounted to 92.3%.
Consider `CCCCC(C)(C)c1cc(Br)c2c(c1)OC(C)(C)[C@@H]1CC=C(C)C[C@@H]21`, for which the Ki at Cannabinoid receptor 1 [1] came to 1140 nM; on Cannabinoid receptor 2 [2] it was 71 nM. For the same compound, the Ratio Ki in assay [3] came to 16.
`CCCCCCC(C)(C)c1ccc2c(c1)OC(C)(C)[C@@H]1CC=C(CO)C[C@@H]21`: the Ki on Cannabinoid receptor 1 [4] was 1.2 nM; on Cannabinoid receptor 2 [5] it was 0.032 nM.
`CCCCCc1cc(Br)c2c(c1)OC(C)(C)[C@@H]1CC=C(C)C[C@@H]21`: the Ki on Cannabinoid receptor 1 [1] is above 10000 nM; at Cannabinoid receptor 2 [2], 555 nM. The Ratio Ki in assay [3] was found to be 18.
For `CCCC(C)(C)c1ccc2c(c1)OC(C)(C)[C@@H]1CC=C(C)C[C@@H]21`, the Ki at Cannabinoid receptor 1 [1] is 677 nM. In addition, the Ratio Ki in assay [3] is 294. Further, the EC50 on Cannabinoid receptor 2 [6] amounted to 4 nM. Further, the maximal response (Emax) at Cannabinoid receptor 2 [7] was 112%.
For `CCCCCCC(C)(C)c1cc(Br)c2c(c1)OC(C)(C)[C@@H]1CC=C(C)C[C@@H]21`, the Ki at Cannabinoid receptor 1 [1] was determined as 562 nM; on Cannabinoid receptor 2 [2], 34 nM. For the same compound, in assay [3], the Ratio Ki is 27. Moreover, the EC50 on Cannabinoid receptor 2 [6] worked out at 15 nM. In addition, the Emax on Cannabinoid receptor 2 [7] amounted to 91%.
